Like-named read-outs stand apart in the source and are kept apart here.
Experiments:
[1] = cited from earlier work
[2] = format: in vivo, healthy adult subjects (human)
In short: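 Open-label, fixed-sequence, three periods, ≥10-day washouts, overnight-fasted. Single oral inhibitor FDC (50 mg/100 mg) given alone, after H2-antagonist 20 mg orally ~10 h and 2 h before, or ~2 h after PPI 40 mg on day 5 of 5 daily doses. Plasma sampled predose to 96 h; LC-MS/MS. Noncompartmental; t½ = ln2/λz; GMRs via mixed-effects model on log values.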

[3] = ref previous studies; cited from earlier work

| C24 GMR ([2]; GZR, EBR/GZR FDC + FAM / EBR/GZR FDC) | C24 GMR ([2]; GZR, EBR/GZR FDC + PAN / EBR/GZR FDC) | Structure (SMILES) | solubility versus stomach pH [1] | half-life ([2]; human, plasma, po, 100 mg) | apparent terminal half-life (t½) [3] | time to maximum drug concentration (tmax) [3] | tmax, median ([2]; EBR in plasma, EBR/GZR FDC + FAM 20 mg given 10 h and 2 h before) | C24 GMR ([2]; EBR, EBR/GZR FDC + FAM / EBR/GZR FDC) | C24 GMR ([2]; EBR, EBR/GZR FDC + PAN / EBR/GZR FDC) | Tmax ([2]; human, plasma, po, 100 mg) |
| --- | --- | --- | --- | --- | --- | --- | --- | --- | --- | --- |
| – | – | COC[C@H]1C[C@@H](c2ncc(-c3ccc4c(c3)COc3cc5c(ccc6nc([C@@H]7CC[C@H](C)N7C(=O)[C@@H](NC(=O)OC)C(C)C)[nH]c65)cc3-4)[nH]2)N(C(=O)[C@H](NC(=O)OC)c2ccccc2)C1 [velpatasvir] | decrease as stomach pH increases | – | – | – | – | – | – | – |
| 1.12 | 1.17 | C=C[C@@H]1C[C@]1(NC(=O)[C@@H]1C[C@@H]2CN1C(=O)[C@H](C(C)(C)C)NC(=O)O[C@@H]1C[C@H]1CCCCCc1nc3ccc(OC)cc3nc1O2)C(=O)NS(=O)(=O)C1CC1 [GZR, grazoprevir] | – | 33.8 h | ~20 h | 2 to 4 h | – | – | – | – |
| – | – | COC(=O)N[C@H](C(=O)N1CC2(CC2)C[C@H]1c1ncc(-c2ccc3c(c2)C(F)(F)c2cc(-c4ccc5nc([C@@H]6[C@H]7CC[C@H](C7)N6C(=O)[C@@H](NC(=O)OC)C(C)C)[nH]c5c4)ccc2-3)[nH]1)C(C)C [ledipasvir] | decrease as stomach pH increases | – | – | – | – | – | – | – |
| – | – | COC(=O)N[C@H](C(=O)N1CCC[C@H]1c1nc(-c2ccc3c(c2)O[C@@H](c2ccccc2)n2c-3cc3cc(-c4c[nH]c([C@@H]5CCCN5C(=O)[C@@H](NC(=O)OC)C(C)C)n4)ccc32)c[nH]1)C(C)C [EBR, elbasvir] | – | 19.3 h | ~20 h | 2 to 4 h | 3.50 h | 1.03 | 1.03 | 3.5 h |
